Measured values reported in PubChem BioAssay.
Results filed as inconclusive are left out.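 The calls were made as follows, unless noted: active = growth inhibition above 25% in both replicates, a cutoff set 3 SD above the mean; inconclusive = above 25% in only one replicate; inactive = the rest.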

What was measured:
[1] = S. cerevisiae growth inhibition in permissive medium (OD615), pilot counter-assay for S. cerevisiae lifespan shortening project, permissive growth control (AID 705); settings: OD615, 24 h, at 10 µM, stronger effect = higher value
Procedure, shortened: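 System: Engineered DeaD yeast | Buffer or medium: SC raffinose/galactose permissive medium | Incubation: Cells pre-grown 4 h, then 24 h compound exposure, 30 °C humidified | Measured by: Absorbance (optical density) at 615 nm | Read-out: Reduction in yeast growth (OD615)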

[2] = S. cerevisiae growth inhibition in restrictive medium, OD615, pilot screen, restrictive growth control, yeast lifespan reduction project (AID 706;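 active = growth inhibition above a set limit, 3 SD over mean compound inhibition, in both replicates, cut at about 43% in these data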;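 also: modified DeaD lifespan yeast strain shifted to restrictive glucose medium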); settings: OD615, 48 h, at 10 µM, stronger effect = higher value
Procedure, shortened: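 Material: modified S. cerevisiae; Medium: glucose-based CSMM-D restrictive medium; Compound dosing: one concentration, 10 µM final, 0.25% DMSO; Incubation: 48 h compound exposure at 30 °C; Measured by: OD615.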

[3] = doxorubicin toxicity protection in MRP-1 cells – H69AR cells, CellTiter-Glo, duplicate, MRP-1 activator project, pilot screen (AID 807;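 active = viability increase at or above a cutoff of the median across tested compounds plus 3 SD, cut at about 8.5% in these data, passing the limit was not always enough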;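 also: compound pretreatment 18-22 h then 72 h combined with doxorubicin; 0% = doxorubicin alone and 100% = vehicle without doxorubicin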); settings: H69AR viability with doxorubicin, CellTiter-Glo luminescence; at 10 µM; stronger effect = higher value
[4] = viability of HCT116 without oncogenic beta-catenin – human colon tumor cells, pilot screen (AID 823;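 active = cell viability at or below a set limit in both duplicate runs, the limit being the all-compound median minus 4 SD, cut at about 23% in these data, passing the limit was not always enough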;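 also: 0% = wells killed by 20 µM Hyamine and 100% = untreated DMSO cell wells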); settings: HCT116 beta-catenin knockout viability, CellTiter-Glo, 60 h; at 10 µM; stronger effect = lower value
[5] = viability of PTEN-null HCT116 cells – cell-based, HCT116 clonal line, CellTiter-Glo, pilot screen (AID 824;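 active = viability at or below 27.92% in each of two runs, the all-compound median minus 4 SD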;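 also: 0% = 20 µM Hyamine control and 100% = vehicle cell control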); settings: HCT116 PTEN-deleted viability, 60 h, at 10 µM, stronger effect = lower value
[6] = RAM pathway blockade in budding yeast – dse1pr::URA3 reporter, 5-FOA selection, pilot screen (AID 869;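 active = inhibition over a set limit, the all-compound mean plus 3 SD, in both replicate runs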;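 also: 0% = DMSO wells with no growth and 100% = 10 µM 1-NA-PP1 with full growth; RAM network block rescues cells from 5-FOA so hits raise OD615 growth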); settings: S. cerevisiae dse1pr::URA3 5-FOA growth, OD615, 2 d; at 10 µM; stronger effect = higher value; strain carries analog-sensitive mutant Cbk1 kinase
[7] = RAM signaling pathway blockade in yeast – S. cerevisiae, Pdr1DBD-CYC8 efflux-inhibited sensitized strain, primary screen (AID 1298;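 active = RAM network inhibition above 8.4% in each of two replicates, 3 SD over the compound average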;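 also: 0% = DMSO untreated cells without growth and 100% = 10 µM 1-NA-PP1 full growth; higher means more yeast growth rescued from 5-FOA killing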); settings: S. cerevisiae cbk1-as DSE1-URA3 strain, 5-FOA growth OD615, 2 d; at 50 µM; stronger effect = higher value

O=C(Cc1cc(=O)[nH]c(=O)[nH]1)NCCN1CCOCC1
inactive: growth inhibition [1] 4.2% | growth inhibition [2] 10.4% | viability increase [3] 1.08% | viability [4] 102% | viability [5] 98.6% | inhibition [6] 0.35% | RAM network inhibition [7] 5.04%

Cn1c(=O)c2c(nc(N3CCCCCC3)n2CCSc2nc3ccccc3o2)n(C)c1=O
inactive: growth inhibition [1] -6.38% | growth inhibition [2] -18.4% | viability increase [3] -6.62% | viability [4] 80.4% | viability [5] 83% | inhibition [6] 1.14% | RAM network inhibition [7] 2.45%

COC(=O)c1cc(OC)c(OC)cc1-n1cnc2cc(OC)c(OC)cc2c1=O
inactive: growth inhibition [1] -8.81% | growth inhibition [2] -0.615% | viability increase [3] -0.58% | viability [4] 97.4% | viability [5] 105% | inhibition [6] 0.665% | RAM network inhibition [7] 0.92%

Cc1ccc2c(c1)NCC(C(=O)NC1CCC(C)CC1)O2 (stereo not given)
inactive: growth inhibition [1] -10.3% | growth inhibition [2] -4.18% | viability increase [3] 1.52% | viability [4] 98.4% | viability [5] 91.4% | inhibition [6] 1% | RAM network inhibition [7] 5.26%

CCOc1ccc(-n2c(SCC(=O)NCc3ccco3)nc3c([nH]c4ccccc43)c2=O)cc1
inactive: growth inhibition [1] -2.76% | growth inhibition [2] -7.4% | viability increase [3] -3.17% | viability [4] 68.5% | viability [5] 64.1% | inhibition [6] 1.14% | RAM network inhibition [7] 7.07%

O=C1c2ccccc2C(O)N1Cc1ccccc1Cl (stereo not given)
inactive: growth inhibition [1] -1.72% | growth inhibition [2] -0.325% | viability increase [3] -1.74% | viability [4] 93.7% | viability [5] 81.2% | inhibition [6] 2.76% | RAM network inhibition [7] 1.48%

Cc1cc(C(=O)NC2CCCC2)on1
inactive: growth inhibition [1] -11.8% | growth inhibition [2] -21.1% | viability increase [3] 0.32% | viability [4] 107% | viability [5] 102% | inhibition [6] 1.71% | RAM network inhibition [7] 1.5%

CC(C)N1C(=O)CCC1C(=O)NCc1ccccc1Cl (stereo not given)
inactive: growth inhibition [1] -8.36% | growth inhibition [2] -6.72% | viability increase [3] -2.27% | viability [4] 96% | viability [5] 98.9% | inhibition [6] 1.68% | RAM network inhibition [7] 0.01%

CC1(C)CC(=O)C=C(NCCN2CCN(C(=O)Nc3ccc(Cl)cc3)CC2)C1
inactive: growth inhibition [1] -1.03% | growth inhibition [2] 5.34% | viability increase [3] 1.25% | viability [4] 99.2% | viability [5] 101% | inhibition [6] 1.35% | RAM network inhibition [7] 4.07%

CS(=O)(=O)n1nc(C(=O)N2CCOCC2)nc1N
inactive: growth inhibition [1] -10% | growth inhibition [2] -18.6% | viability increase [3] 0.47% | viability [4] 103% | viability [5] 98.4% | inhibition [6] 2.68% | RAM network inhibition [7] 5.4%

O=C(C(Cc1ccccc1)n1cccc1)N1CCN(C2CCCCC2)CC1 (stereo not given)
inactive: growth inhibition [1] -10.9% | growth inhibition [2] -3.01% | viability increase [3] -3.47% | viability [4] 81.8% | viability [5] 88.7% | inhibition [6] 1.42% | RAM network inhibition [7] 8.24%

CCOc1ccc(C(=O)Nn2cnnc2)cc1
inactive: growth inhibition [1] -3.16% | growth inhibition [2] -5.59% | viability increase [3] 0.25% | viability [4] 104% | viability [5] 103% | inhibition [6] 0.895% | RAM network inhibition [7] 1.85%

N#CC1=C2SCN(c3ccc(F)cc3)CN2C(=O)CC1c1cccc(F)c1 (stereo not given)
inactive: growth inhibition [1] 4.17% | growth inhibition [2] 7.57% | viability increase [3] -2.71% | viability [4] 104% | viability [5] 96.7% | inhibition [6] 1.06% | RAM network inhibition [7] 7.08%

CCCC(=O)NCCCc1nc2ccccc2[nH]1
inactive: growth inhibition [1] -8.81% | growth inhibition [2] -14.7% | viability increase [3] 1.33% | viability [4] 108% | viability [5] 100% | inhibition [6] 1.45% | RAM network inhibition [7] 2.55%

CCCOc1ccc(C2c3c(oc4cc(C)c(C)cc4c3=O)C(=O)N2CCCN2CCOCC2)cc1 (stereo not given)
inactive: growth inhibition [1] 8% | growth inhibition [2] 1.72% | viability increase [3] -2.28% | viability [4] 81.9% | viability [5] 89% | inhibition [6] 0.075% | RAM network inhibition [7] 0.73%
